Experimental data from ChEMBL document CHEMBL1144611, “Optimization of 1,4-diazepan-2-one containing dipeptidyl peptidase IV inhibitors for the treatment of type 2 diabetes” (Bioorg Med Chem Lett, 2007).
pIC50: −log10 of the molar value.

What was measured:
[1] = Bioavailability in Sprague-Dawley rat at 2 mg/kg, po; type: ADME, organism-based; conditions: in vivo
Outline: (§1)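 Single iv dose of 1 mg/kg or oral dose of 2 mg/kg, given in water. Plasma clearance and half-life come from dosing; Cmax is the peak plasma level after oral dosing. Oral bioavailability was derived from the po versus iv data.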

[2] = tested on: Canis familiaris; experiment: (§2) Half life in dog at 1 mg/kg, iv or 2 mg/kg, po; type: ADME, organism-based, Canis lupus familiaris; conditions: in vivo; outline: as §1
[3] = Cmax in Sprague-Dawley rat at 1 mg/kg, iv or 2 mg/kg, po; type: ADME, organism-based; conditions: in vivo; outline: as §1
[4] = Half life in monkey at 1 mg/kg, iv or 2 mg/kg, po; type: ADME, organism-based, Macaca mulatta; conditions: rhesus monkey, in vivo; outline: as §1
[5] = Bioavailability in monkey at 2 mg/kg, po; type: ADME, organism-based, Macaca mulatta; conditions: rhesus monkey, in vivo; outline: as §1
[6] = Bioavailability in dog at 2 mg/kg, po; type: ADME, organism-based, Canis lupus familiaris; conditions: in vivo; outline: as §1
[7] = Plasma clearance in Sprague-Dawley rat at 1 mg/kg, iv or 2 mg/kg, po; type: ADME, organism-based; outline: as §1
[8] = Half life in Sprague-Dawley rat at 1 mg/kg, iv or 2 mg/kg, po; type: ADME, organism-based; conditions: in vivo; outline: as §1
[9] = Plasma clearance in monkey at 1 mg/kg, iv or 2 mg/kg, po; type: ADME, organism-based, Macaca mulatta; conditions: rhesus monkey; outline: as §1
[10] = Cmax in monkey at 1 mg/kg, iv or 2 mg/kg, po; type: ADME, organism-based, Macaca mulatta; conditions: rhesus monkey, in vivo; outline: as §1
[11] = Cmax in dog at 1 mg/kg, iv or 2 mg/kg, po; type: ADME, organism-based, Canis lupus familiaris; conditions: in vivo; outline: as §1
[12] = Plasma clearance in dog at 1 mg/kg, iv or 2 mg/kg, po; type: ADME, organism-based, Canis lupus familiaris; outline: as §1
[13] = target: Dipeptidyl peptidase 2 (Homo sapiens, UniProt Q9UHL4); experiment: Inhibition of QPP
[14] = target: Dipeptidyl peptidase 4 (Homo sapiens, UniProt P27487); experiment: Inhibition of DPP4
Sequence of Dipeptidyl peptidase 4 (P27487 whole entry): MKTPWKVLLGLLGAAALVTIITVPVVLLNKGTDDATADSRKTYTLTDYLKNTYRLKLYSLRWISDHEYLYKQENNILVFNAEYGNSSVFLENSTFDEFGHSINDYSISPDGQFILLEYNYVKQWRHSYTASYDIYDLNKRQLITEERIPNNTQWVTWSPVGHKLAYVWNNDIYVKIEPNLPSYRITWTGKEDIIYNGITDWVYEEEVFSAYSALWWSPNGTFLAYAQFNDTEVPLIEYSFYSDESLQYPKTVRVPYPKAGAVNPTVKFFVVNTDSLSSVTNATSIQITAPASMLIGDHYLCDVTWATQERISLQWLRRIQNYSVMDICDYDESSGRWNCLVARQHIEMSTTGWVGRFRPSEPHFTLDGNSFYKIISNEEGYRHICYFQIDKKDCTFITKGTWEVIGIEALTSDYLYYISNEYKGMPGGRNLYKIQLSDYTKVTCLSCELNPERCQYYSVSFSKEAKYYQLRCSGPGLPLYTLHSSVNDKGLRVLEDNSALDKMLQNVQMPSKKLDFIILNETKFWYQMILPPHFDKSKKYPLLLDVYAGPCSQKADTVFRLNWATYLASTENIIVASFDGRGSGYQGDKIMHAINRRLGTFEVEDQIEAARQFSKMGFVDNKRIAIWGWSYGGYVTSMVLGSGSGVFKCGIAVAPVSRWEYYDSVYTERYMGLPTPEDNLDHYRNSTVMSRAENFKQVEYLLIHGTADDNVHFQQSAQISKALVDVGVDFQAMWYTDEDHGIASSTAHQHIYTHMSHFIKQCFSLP

[15] = target: Dipeptidyl peptidase 8 (Homo sapiens, UniProt Q6V1X1); experiment: Inhibition of DPP8
Sequence of Dipeptidyl peptidase 8 (Q6V1X1 whole entry): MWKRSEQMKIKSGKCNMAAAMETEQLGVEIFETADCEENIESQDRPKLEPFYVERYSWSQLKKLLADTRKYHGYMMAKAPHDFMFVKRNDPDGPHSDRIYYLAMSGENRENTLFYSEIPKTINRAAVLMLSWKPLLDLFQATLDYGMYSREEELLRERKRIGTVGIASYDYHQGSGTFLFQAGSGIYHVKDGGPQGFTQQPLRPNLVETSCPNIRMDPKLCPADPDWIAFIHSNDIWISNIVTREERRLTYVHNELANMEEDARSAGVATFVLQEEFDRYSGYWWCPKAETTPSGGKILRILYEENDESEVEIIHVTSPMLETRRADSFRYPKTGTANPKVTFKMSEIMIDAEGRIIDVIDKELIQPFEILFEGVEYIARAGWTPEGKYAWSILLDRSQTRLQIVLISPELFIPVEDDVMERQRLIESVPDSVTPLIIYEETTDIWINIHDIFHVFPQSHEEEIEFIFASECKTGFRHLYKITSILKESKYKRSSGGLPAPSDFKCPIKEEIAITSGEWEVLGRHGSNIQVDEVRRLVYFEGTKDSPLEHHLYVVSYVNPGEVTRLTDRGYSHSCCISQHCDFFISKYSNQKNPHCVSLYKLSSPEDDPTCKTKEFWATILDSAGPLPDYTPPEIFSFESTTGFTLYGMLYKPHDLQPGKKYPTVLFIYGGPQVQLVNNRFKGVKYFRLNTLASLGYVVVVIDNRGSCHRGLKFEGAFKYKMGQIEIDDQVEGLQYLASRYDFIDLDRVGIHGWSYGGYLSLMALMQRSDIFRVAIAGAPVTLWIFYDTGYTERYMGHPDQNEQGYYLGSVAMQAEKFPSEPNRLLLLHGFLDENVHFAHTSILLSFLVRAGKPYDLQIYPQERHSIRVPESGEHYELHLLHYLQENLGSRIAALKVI

[16] = as §2; type: ADME, organism-based, Canis lupus familiaris; conditions: in vivo; outline: as §1

Compound	bioavailability [1] [%]	Cmax [3] [nM]	clearance [7] [mL/min/kg]	half-life [8] [h]	pIC50 [13]	also measured
C[C@@H]1CCN(C(=O)C[C@H](N)Cc2cc(F)c(F)cc2F)[C@H](C)C(=O)N1	64	170	87	1.5		t1/2 [2]: 7.2 h; half-life [4]: 4.7 h; bioavailability [5]: 71%; bioavailability [6]: 88%; clearance [9]: 42.3 mL/min/kg; Cmax [10]: 430 nM; Cmax [11]: 1290 nM; clearance [12]: 8.5 mL/min/kg
N[C@@H](CC(=O)N1CCCNC(=O)C1)Cc1cc(F)c(F)cc1F					< 4.00	
C[C@@H]1C(=O)N(C2CC2)CCCN1C(=O)C[C@H](N)Cc1cc(F)ccc1F	19	50	132	1.6	< 4.00	
C[C@@H]1C(=O)N(CC(F)(F)F)CCCN1C(=O)C[C@H](N)Cc1cc(F)c(F)cc1F	23	80	82	1.7		
C[C@@H]1C(=O)N(C)CCCN1C(=O)C[C@H](N)Cc1cc(F)c(F)cc1F	29	130	113	1.3	< 4.00	
COC(=O)CN1CCCN(C(=O)C[C@H](N)Cc2cc(F)ccc2F)[C@H](C)C1=O					< 4.00	pIC50 [14]: 7.94
C[C@@H]1CCN(C(=O)C[C@H](N)Cc2cc(F)c(F)cc2F)[C@H](Cc2ccccn2)C(=O)N1	8.1	10	97	2		
CC1CCNC(=O)CN1C(=O)C[C@H](N)Cc1cc(F)c(F)cc1F (stereo in doubt; 13b)					< 4.00	pIC50 [15]: < 4.00; pIC50 [14]: 5.98
CC1C(=O)NCCCN1C(=O)C[C@H](N)Cc1cc(F)ccc1F (some centres undefined)					< 4.00	
C[C@@H]1C(=O)N[C@H](C(F)(F)F)CCN1C(=O)C[C@H](N)Cc1cc(F)c(F)cc1F					< 4.00	pIC50 [14]: 6.86
CCN1CCCN(C(=O)C[C@H](N)Cc2cc(F)ccc2F)[C@H](C)C1=O	7.4	30	152	0.8	< 4.00	
CC1CCNC(=O)CN1C(=O)C[C@H](N)Cc1cc(F)c(F)cc1F (stereo in doubt; 13a)					4.36	pIC50 [15]: < 4.00; pIC50 [14]: 6.12
C[C@@H]1C(=O)N(C2CC2)CCCN1C(=O)C[C@H](N)Cc1cc(F)c(F)cc1F	45	570	51	4.3		
C[C@@H]1C(=O)N2CCC[C@@H]2CCN1C(=O)C[C@H](N)Cc1cc(F)c(F)cc1F	21	40	152	1.4		
C[C@@H]1C(=O)N(CC(=O)O)CCCN1C(=O)C[C@H](N)Cc1cc(F)ccc1F					< 4.00	pIC50 [15]: < 4.00; pIC50 [14]: 7.16
N[C@@H](CC(=O)N1CCCNC(=O)C1CC(F)(F)F)Cc1cc(F)c(F)cc1F (some centres undefined)	36	90	94	2		
C[C@H]1CNC(=O)[C@@H](C)N(C(=O)C[C@H](N)Cc2cc(F)c(F)cc2F)C1	49	140	92.8	1.5		half-life [16]: 8.1 h; half-life [4]: 4.4 h; bioavailability [5]: 59%; bioavailability [6]: 77%; clearance [9]: 39.4 mL/min/kg; Cmax [10]: 290 nM; Cmax [11]: 1210 nM; clearance [12]: 8.1 mL/min/kg
